{"source": "ChEMBL document CHEMBL1154686", "about": "“Pyrazoline bearing benzimidazoles: search for anticancer agent” (2010)", "type_in_all_cases": "functional", "key": {"NCI/ADR-RES": {"test_system": "NCI/ADR-RES", "experiment": "Growth inhibition of human NCI/ADR-RES cells after 48 hrs by SRB assay", "outline": "(§1)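 NCI-60 panel protocol with adherent lines. Cells were seeded at 5,000–40,000 cells/well, depending on doubling time, and pre-incubated 24 h at 37 °C, 5% CO₂. Time-zero plates were TCA-fixed at drug addition. Drugs were dissolved in DMSO and exposed for 48 h. Cells were fixed with cold TCA (final 10%) for 60 min at 4 °C, stained with 0.4% SRB in 1% acetic acid for 10 min, solubilized with 10 mM trizma base, and read at A515.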"}, "SF-268": {"test_system": "SF-268", "experiment": "Growth inhibition of human SF268 cells after 48 hrs by SRB assay", "settings": "SF-268, 48 h", "outline": "as §1"}, "HCT-15": {"test_system": "HCT-15", "experiment": "Growth inhibition of human HCT15 cells after 48 hrs by SRB assay", "settings": "HCT-15, 48 h", "outline": "as §1"}, "ACHN": {"test_system": "ACHN", "experiment": "Growth inhibition of human ACHN cells after 48 hrs by SRB assay", "outline": "as §1"}, "NCI-H460": {"test_system": "NCI-H460", "experiment": "Growth inhibition of human NCI-H460 cells after 48 hrs by SRB assay", "settings": "NCI-H460, 48 h", "outline": "as §1"}, "HCC 2998": {"test_system": "HCC 2998", "experiment": "Growth inhibition of human HCC2998 cells after 48 hrs by SRB assay", "settings": "HCC 2998, 48 h", "outline": "as §1"}, "K562": {"test_system": "K562", "experiment": "Growth inhibition of human K562 cells after 48 hrs by SRB assay", "settings": "K562, 48 h", "outline": "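Suspension leukemia lines were run in the NCI-60 SRB format. Cells were plated at 5,000–40,000 cells/well and pre-incubated 24 h at 37 °C, 5% CO₂, with time-zero plates fixed at drug addition. Drug exposure in DMSO-derived dilutions lasted 48 h. Settled cells were fixed with 80% TCA (final 16%), stained with 0.4% SRB, solubilized in 10 mM trizma base, and read at 515 nm. Percent growth was taken relative to the time-zero and control readings.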"}, "DU-145": {"test_system": "DU-145", "experiment": "Growth inhibition of human DU145 cells after 48 hrs by SRB assay", "settings": "DU-145, 48 h", "outline": "as §1"}, "[1]": {"settings": "read-out: LC50 (the source's name)"}}, "data": [{"smiles": "COc1ccc(C2CC(c3nc4ccccc4[nH]3)=NN2c2ccccc2)cc1OC", "note": "(centres undefined)", "values": [{"measurement": "GI50", "setting": "NCI/ADR-RES", "value": 19, "unit": "µM"}, {"measurement": "TGI", "setting": "NCI/ADR-RES", "value": 94.5, "unit": "µM"}, {"measurement": "CC50", "setting": "NCI/ADR-RES; [1]", "value": "> 100", "unit": "µM"}, {"measurement": "GI50", "setting": "SF-268", "value": 21.3, "unit": "µM"}, {"measurement": "TGI", "setting": "SF-268", "value": "> 100", "unit": "µM"}, {"measurement": "CC50", "setting": "SF-268; [1]", "value": "> 100", "unit": "µM"}, {"measurement": "GI50", "setting": "HCT-15", "value": 4.1, "unit": "µM"}, {"measurement": "TGI", "setting": "HCT-15", "value": 20.5, "unit": "µM"}, {"measurement": "CC50", "setting": "HCT-15; [1]", "value": 70.9, "unit": "µM"}, {"measurement": "GI50", "setting": "ACHN", "value": 14, "unit": "µM"}, {"measurement": "TGI", "setting": "ACHN", "value": "> 100", "unit": "µM"}, {"measurement": "CC50", "setting": "ACHN; [1]", "value": "> 100", "unit": "µM"}, {"measurement": "GI50", "setting": "NCI-H460", "value": 13.6, "unit": "µM"}, {"measurement": "TGI", "setting": "NCI-H460", "value": 40, "unit": "µM"}, {"measurement": "CC50", "setting": "NCI-H460; [1]", "value": "> 100", "unit": "µM"}, {"measurement": "GI50", "setting": "HCC 2998", "value": 12.4, "unit": "µM"}, {"measurement": "TGI", "setting": "HCC 2998", "value": 26.1, "unit": "µM"}, {"measurement": "CC50", "setting": "HCC 2998; [1]", "value": 55, "unit": "µM"}, {"measurement": "GI50", "setting": "K562", "value": "> 100", "unit": "µM"}, {"measurement": "TGI", "setting": "K562", "value": "> 100", "unit": "µM"}, {"measurement": "CC50", "setting": "K562; [1]", "value": "> 100", "unit": "µM"}, {"measurement": "GI50", "setting": "DU-145", "value": 33.1, "unit": "µM"}, {"measurement": "TGI", "setting": "DU-145", "value": "> 100", "unit": "µM"}, {"measurement": "CC50", "setting": "DU-145; [1]", "value": "> 100", "unit": "µM"}]}]}
